According to ChEMBL document CHEMBL4732082, “Development of novel benzimidazole-derived neddylation inhibitors for suppressing tumor growth invitro and invivo” (Eur J Med Chem, 2021):

Columns and labels:
[1] = Toxicity in nude mouse assessed as effect on body weight at 30 mg/kg, qd after 24 days; assay type: organism-based; details: in vivo, 576 h, time 24 day
In short: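 Female nude mice were inoculated subcutaneously with 2×10^6 A549 cells in 0.1 mL PBS. At tumor volume 70–100 mm³, mice were randomized into 5 groups of 6. Dosing was ip or oral gavage, once daily on a 5-days-on/2-days-off schedule, with 10% 2-hydroxypropyl-β-cyclodextrin/water as vehicle control. Body weight and tumor volume were measured every two days; tumors were weighed at sacrifice. Significance by two-tailed Student's t-test.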

[2] = biological target: T1, NEDD8-activating enzyme E1 catalytic subunit (Homo sapiens, UniProt Q8TBC4); test: Inhibition of NAE (unknown origin)-mediated neddylation assessed as suppression of cullin1-Nedd8 adduct formation preincubated for 10 mins followed by ATP addition and measured after 30 mins by immunoblot analysis
T1 sequence (Q8TBC4 whole entry): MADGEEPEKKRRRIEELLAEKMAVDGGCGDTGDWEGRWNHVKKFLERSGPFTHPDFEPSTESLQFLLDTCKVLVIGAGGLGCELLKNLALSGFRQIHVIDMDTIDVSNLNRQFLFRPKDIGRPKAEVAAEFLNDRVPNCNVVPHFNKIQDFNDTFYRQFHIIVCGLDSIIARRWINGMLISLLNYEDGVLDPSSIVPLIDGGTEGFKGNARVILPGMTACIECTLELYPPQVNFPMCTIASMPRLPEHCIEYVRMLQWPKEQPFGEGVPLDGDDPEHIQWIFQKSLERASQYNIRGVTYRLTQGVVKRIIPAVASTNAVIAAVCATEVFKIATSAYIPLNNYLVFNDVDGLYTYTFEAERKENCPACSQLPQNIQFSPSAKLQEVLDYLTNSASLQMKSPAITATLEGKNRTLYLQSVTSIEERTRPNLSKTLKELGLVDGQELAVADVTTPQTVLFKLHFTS

- IC50 [2]: 16.4 µM
SMILES: CCOc1nc2cccc(C(=O)OC(C)OC(=O)OC3CCCCC3)c2n1Cc1ccc(-c2ccccc2-c2nnn[nH]2)cc1 (configuration not stated) [CANDESARTAN CILEXETIL]
- Activity [1]: Non-Toxic
